{"data": "Measurements from different studies", "note": "Each line is one published result; the experiments were not run side by side."}
{"SMILES": "CC(C)Oc1cccc(-c2cnc(N3CCC(C(N)=O)CC3)s2)c1", "system": "male Swiss mouse, plasma", "conditions": "oral, 30 mg/kg, 0 h, single dose", "measurement": "concentration", "value": "0 nM"}
{"SMILES": "O=C1NN=C(N=Cc2ccc(O)cc2O)C1=NNn1c(-c2ccccc2)nc2ccccc2c1=O", "measurement": "logP", "value": 3.38}
{"SMILES": "COc1cc(/C=C/c2ccc(O)cc2)cc(OC)c1", "test": "HPLC", "measurement": "chromatographic logP", "value": "> 3.14"}
{"SMILES": "CC1=NN(CNc2ccccc2)C(=O)C1=NNn1c(-c2ccccc2)nc2ccccc2c1=O", "measurement": "logP", "value": 4.49}
{"SMILES": "O=C(O)C1CCN(c2ncc(-c3ccc4c(c3)OCCCO4)s2)CC1", "system": "male Swiss mouse, plasma", "conditions": "oral, 30 mg/kg, 30 min, single dose", "measurement": "concentration", "value": "14800 ng/mL"}
{"SMILES": "CCCN(CCC)CCc1cccc2c1CC(=O)N2", "test": "metabolic stability", "system": "dog, hepatocytes", "conditions": "1 µM", "measurement": "hepatocyte CLint", "value": "16.3 µL/min/10⁶ cells"}
{"SMILES": "CS(=O)(=O)CCC#N", "system": "human, plasma", "conditions": "oral, 1000 mg, single dose, fasted", "measurement": "MRT", "value": "32.5 h"}
{"SMILES": "O=S(=O)(c1ccc(-c2ccc3nccc(Nc4ccncn4)c3c2)cc1)N1CCOCC1", "system": "female BALB/c mouse, plasma", "conditions": "intraperitoneal, 10 mg/kg, 4 h", "measurement": "concentration", "value": "1350 ng/mL"}
{"SMILES": "c1cnc2ccc(Nc3nc(NC4CC4)c4nc[nH]c4n3)cc2c1", "system": "human, plasma", "conditions": "oral, 200 mg/m², patients", "measurement": "MRT(0-t)", "value": "5.7 h"}
{"SMILES": "COc1cccc(/C=C/c2ccc(O)cc2)c1", "test": "HPLC", "measurement": "chromatographic logP", "value": "> 3.14"}
{"SMILES": "CC(C)(C)c1ccc(O)c(CN(Cc2cc(C(C)(C)C)ccc2O)C2CCC(NC(N)=O)CC2)c1 (stereo not drawn)", "system": "male C57BL/6 mouse, plasma", "conditions": "intraperitoneal, 10 mg/kg, single dose", "measurement": "half-life", "value": "2.49 h"}
{"SMILES": "O=c1nc(N2CCN(CC3CCCCC3)CC2)sc2c([N+](=O)[O-])cc(C(F)(F)F)cc12", "system": "CD-1 mouse, plasma", "conditions": "oral, 100 mg/kg, 15 min", "measurement": "concentration", "value": "2280 ng/mL"}
{"SMILES": "CC(C)(Nc1nc(-c2ccccn2)nc2ccccc12)c1ccccn1", "system": "female BALB/c mouse, plasma", "conditions": "oral, 50 mg/kg, 8 h", "measurement": "concentration", "value": "5860 ng/mL"}
{"SMILES": "CC[C@H](C)[C@@H]1NC(=O)[C@@](C)(NC(=O)[C@H](CCCNC(=N)N)NC(=O)[C@H](CC(C)C)NC(=O)[C@@H](NC(=O)[C@H](CCC(N)=O)NC(=O)[C@H](CC(C)C)NC(C)=O)[C@@H](C)O)CCCC=CCCC[C@@](C)(C(=O)N[C@@H](CC(C)C)C(=O)N[C@@H](Cc2ccc3ccccc3c2)C(N)=O)NC(=O)[C@H](CCCNC(=N)N)NC(=O)[C@H](CCC(N)=O)NC1=O", "system": "male BALB/c mouse, plasma", "conditions": "intramuscular, 5 mg/kg", "measurement": "half-life", "value": "10.6 h"}
{"SMILES": "c1ccc(-c2nc(N3CCC(c4ccccn4)C3)c3ccccc3n2)nc1 (stereo not drawn)", "system": "female BALB/c mouse, plasma", "conditions": "oral, 50 mg/kg, 8 h", "measurement": "concentration", "value": "19.6 ng/mL"}
{"SMILES": "O=C1NN=C(N=Cc2ccc(O)c(O)c2)C1=NNn1c(-c2ccccc2)nc2ccccc2c1=O", "measurement": "logP", "value": 3.38}
{"SMILES": "N#CN1C[C@H](n2nc(-c3ccc(Oc4ccc(Cl)cn4)cc3)c(C(N)=O)c2N)CCC12CC2", "system": "human, plasma", "conditions": "oral, 600 mg, fasted", "measurement": "MRT", "value": "31.6 h"}
{"SMILES": "CC(C)(O)c1ccccc1-c1ccc2[nH]c(/C=C/c3ccc(C(F)(F)F)cc3)nc2c1", "system": "male human, plasma", "conditions": "oral, 2 mg, single dose, fasted, healthy volunteers", "measurement": "MRT", "value": "77.2 h"}
{"SMILES": "O=c1c(O)c(-c2ccc(O)c(O)c2)oc2cc(O)cc(O)c12", "system": "human, plasma", "conditions": "oral, 500 mg, single dose, fasted, healthy volunteers", "measurement": "MRT(0-t)", "value": "6.84 h"}
{"SMILES": "CC(C)CN(C[C@@H](O)[C@H](Cc1ccccc1)NC(=O)O[C@H]1CO[C@H]2OCC[C@H]21)S(=O)(=O)c1ccc(N)cc1", "system": "BALB/c mouse, brain", "conditions": "intravenous, 25 mg/kg, 6 h", "measurement": "concentration", "value": "1.85 ng/g"}
{"SMILES": "Oc1cccc(CCc2ccccc2)c1", "test": "HPLC", "measurement": "chromatographic logP", "value": "> 3.14"}
{"SMILES": "Cc1ccc(C(CC(=O)c2ccc(Oc3ccccc3)c(O)c2)C(N)=O)cc1 (stereo not drawn)", "test": "HPLC", "measurement": "chromatographic logP", "value": 4.06}
{"SMILES": "CCc1ccc(Cc2cc([C@@H]3O[C@H](CO)[C@@H](O)[C@H](O)[C@H]3O)cc3c2CCC3)cc1", "system": "male C57BL/6 mouse, plasma", "conditions": "oral, 0.3 mg/kg", "measurement": "half-life", "value": "3.1 h"}
{"SMILES": "CCc1cc(C(=O)NC)c2nccc(N3CCc4c(cc(Cn5ccnc5)cc4-c4cn(C)nc4C(F)(F)F)C3=O)c2c1", "system": "male CD-1 mouse, plasma", "conditions": "intravenous, 3 mg/kg", "measurement": "half-life", "value": "0.8 h"}
